Among the data in ChEMBL document CHEMBL4052629, “Scutellarin derivatives as apoptosis inducers: Design, synthesis and biological evaluation” (Eur J Med Chem, 2017) are Activity and viability values, retold here.

Molecules are shown by their SMILES. The source made the active and inactive calls. No cut-off for these calls is given here.

The test system of data set [1] is PC-3. The experiment in a line: Induction of apoptosis in human PC3 cells assessed as reduction in mitochondrial membrane potential at 0.31 uM after 48 hrs by JC-1 staining-based flow cytometric analysis (reference value: 1.86%). In kind it is functional. Also on record: scale not given: the % may be the effect or the level left. In short, it runs like this: (§1)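 After overnight culture, PC-3 cells were treated in triplicate with 0, 0.16, 0.31 or 1.25 μM, or vehicle, for 48 h. They were then loaded with JC-1, and the proportion with depolarized mitochondrial membrane potential was counted by flow cytometry.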

Data set [2] deals with PC-3. The experiment in a line: Induction of apoptosis in human PC3 cells assessed as viable cells at 1.25 uM after 72 hrs by Annexin V-APC/7-AAD or propidium iodide staining-based flow cytometric analysis (reference value: 88.74%). The following applies: PC-3, 72 h, read-out: Activity. In kind it is functional.
Data set [3] concerns PC-3. The data set is described as follows: Induction of apoptosis in human PC3 cells assessed as rupture of cell membrane at 0.16 to 1.25 uM after 48 hrs by Hoechst 33258 staining-based fluorescent microscopic analysis. It counts as functional. A digest of the protocol:
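PC-3 cells grown on sterile cover slips were exposed to 0, 0.16, 0.31 or 1.25 μM, or vehicle, for 48 h. Then fixed with 4% paraformaldehyde for 10 min, washed twice in PBS, stained with Hoechst 33258 for 5 min and washed again. Nuclei imaged at 350 nm excitation and 460 nm emission.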

For data set [4], the system named is PC-3. The experiment in a line: Induction of apoptosis in human PC3 cells assessed as early apoptotic cells at 0.31 uM after 72 hrs by Annexin V-APC/7-AAD or propidium iodide staining-based flow cytometric analysis (reference value: 4.09%). It counts as functional.
For data set [5], the system named is PC-3. The experiment in a line: Cell cycle arrest in human PC3 cells assessed as accumulation at S phase at 0.16 uM after 72 hrs by propidium iodide staining-based flow cytometric analysis (reference value: 36.46%). It counts as functional. In short, it runs like this: (§2)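 Concentrations used were 0, 0.3, 0.6 and 1.2 μM in HepG2 and 0, 0.16, 0.31 and 1.25 μM in PC-3, with untreated cells as control, for 72 h. Cells were trypsinized, washed in PBS, fixed in cold ethanol at 4 °C overnight, then incubated 30 min in PBS containing RNase A and propidium iodide. DNA content was read by flow cytometry to give phase distribution.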

The subject of a further data set is L02. The experiment in a line: Induction of apoptosis in human LO2 cells assessed as late apoptotic cells at 1.25 uM after 72 hrs by Annexin V-FITC/7-AAD or propidium iodide staining-based flow cytometric analysis (reference value: 0.11%). The following applies: l02, 72 h. It counts as cell-based.
The subject of data set [6] is PC-3. The experiment in a line: Cell cycle arrest in human PC3 cells assessed as accumulation at G1 phase at 1.25 uM after 72 hrs by propidium iodide staining-based flow cytometric analysis (reference value: 53.36%). It counts as functional. In short, it runs like this: as §2
In data set [7] the test system is PC-3. The data set is described as follows: Cell cycle arrest in human PC3 cells assessed as accumulation at G1 phase at 0.16 uM after 72 hrs by propidium iodide staining-based flow cytometric analysis (reference value: 53.36%). It counts as functional. In short, it runs like this:
as §2

Data set [8] deals with PC-3. The experiment in a line: Induction of apoptosis in human PC3 cells assessed as reduction in mitochondrial membrane potential at 0.16 uM after 48 hrs by JC-1 staining-based flow cytometric analysis (reference value: 1.86%). In kind it is functional. On the set-up: scale not given: the % may be the effect or the level left. In short, it runs like this:
as §1

Data set [9] deals with PC-3. The experiment in a line: Induction of apoptosis in human PC3 cells assessed as viable cells at 0.16 uM after 72 hrs by Annexin V-APC/7-AAD or propidium iodide staining-based flow cytometric analysis (reference value: 88.74%). In kind it is functional. The following applies: PC-3, 72 h, read-out: Activity.
Data set [10] has as its system HepG2. The data set is described as follows: Induction of apoptosis in human HepG2 cells assessed as necrotic cells at 0.6 uM after 72 hrs by Annexin V-APC/7-AAD or propidium iodide staining-based flow cytometric analysis (reference value: 1.87%). It counts as functional.
Data set [11] deals with HepG2. The data set is described as follows: Induction of apoptosis in human HepG2 cells assessed as necrotic cells at 1.2 uM after 72 hrs by Annexin V-APC/7-AAD or propidium iodide staining-based flow cytometric analysis (reference value: 1.87%). It counts as functional.
Data set [12] concerns HepG2. The experiment in a line: Cell cycle arrest in human HepG2 cells assessed as accumulation at G1 phase at 1.2 uM after 72 hrs by propidium iodide staining-based flow cytometric analysis (reference value: 34%). In kind it is functional. A digest of the protocol:
as §2

Data set [13] relates to HepG2. The data set is described as follows: Induction of apoptosis in human HepG2 cells assessed as cell shrinkage at 0.3 to 0.6 uM after 48 hrs by Hoechst 33258 staining-based fluorescent microscopic analysis. In kind it is functional. A digest of the protocol: (§3)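 HepG2 cells grown on coverslips were treated for 48 h at 0.3, 0.6 or 1.2 μM, then fixed in 4% paraformaldehyde for 10 min. After PBS washes, cells were stained with Hoechst 33258 for 5 min and washed again. Nuclear morphology was examined by fluorescence imaging at 350 nm excitation and 460 nm emission.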

Data set [14] deals with HepG2. The experiment in a line: Induction of apoptosis in human HepG2 cells assessed as viable cells at 0.6 uM after 72 hrs by Annexin V-APC/7-AAD or propidium iodide staining-based flow cytometric analysis (reference value: 90.08%). In kind it is functional. The following applies: HepG2, 72 h, read-out: Activity.
Data set [15] relates to HepG2. The data set is described as follows: Cell cycle arrest in human HepG2 cells assessed as accumulation at S phase at 0.3 uM after 72 hrs by propidium iodide staining-based flow cytometric analysis (reference value: 44.6%). In kind it is functional. In short, it runs like this: as §2
Data set [16] has as its system HepG2. The experiment in a line: Induction of apoptosis in human HepG2 cells assessed as late apoptotic cells at 1.2 uM after 72 hrs by Annexin V-APC/7-AAD or propidium iodide staining-based flow cytometric analysis (reference value: 4.14%). In kind it is functional.
Data set [17] has as its system HepG2. The experiment in a line: Induction of apoptosis in human HepG2 cells assessed as reduction in survivin expression levels at 2 uM after 24 hrs by membrane-based sandwich immunoassay. In kind it is functional, cell-based. A digest of the protocol:
(§4)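 HepG2 cells exposed to 2 μM for 24 h. Proteins extracted per kit protocol. Relative levels of 35 apoptosis-related proteins measured on a human apoptosis antibody array.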

The subject of data set [18] is HepG2. The experiment in a line: Induction of apoptosis in human HepG2 cells assessed as nuclear fragmentation at 1.2 uM after 48 hrs by Hoechst 33258 staining-based fluorescent microscopic analysis. In kind it is functional, cell-based. A digest of the protocol:
as §3

The subject of data set [19] is HepG2. The data set is described as follows: Induction of apoptosis in human HepG2 cells assessed as reduction in c-IAP1 expression levels at 2 uM after 24 hrs by membrane-based sandwich immunoassay. It counts as functional, cell-based. A digest of the protocol:
as §4

Data set [20] relates to HepG2. The data set is described as follows: Induction of apoptosis in human HepG2 cells assessed as chromatin condensation at 0.3 to 0.6 uM after 48 hrs by Hoechst 33258 staining-based fluorescent microscopic analysis. It counts as functional, cell-based. A digest of the protocol: as §3
Data set [21] relates to HepG2. The experiment in a line: Cell cycle arrest in human HepG2 cells assessed as accumulation at S phase after 72 hrs by propidium iodide staining-based flow cytometric analysis. It counts as functional. A digest of the protocol:
as §2

The test system of data set [22] is HepG2. The data set is described as follows: Induction of apoptosis in human HepG2 cells assessed as late apoptotic cells at 0.3 uM after 72 hrs by Annexin V-APC/7-AAD or propidium iodide staining-based flow cytometric analysis (reference value: 4.14%). In kind it is functional.
For data set [23], the system named is HepG2. The data set is described as follows: Induction of apoptosis in human HepG2 cells assessed as reduction in mitochondrial membrane potential at 1.2 uM after 48 hrs by JC-1 staining-based flow cytometric analysis (reference value: 1.6%). On the set-up: scale not given: the % may be the effect or the level left. In kind it is functional. In short, it runs like this: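 HepG2 cells cultured overnight, then incubated in triplicate with 0, 0.3, 0.6 or 1.2 μM, or vehicle, for 48 h. Stained with the cationic dye JC-1. Flow cytometry gave the percentage of cells with healthy versus collapsed mitochondrial membrane potential.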

The subject of data set [24] is HepG2. The data set is described as follows: Induction of apoptosis in human HepG2 cells assessed as viable cells at 0.3 uM after 72 hrs by Annexin V-APC/7-AAD or propidium iodide staining-based flow cytometric analysis (reference value: 90.08%). In kind it is functional. The following applies: HepG2, 72 h, read-out: Activity.

As for `COc1ccc(-c2cc(=O)c3c(O)c(OC)c(O[C@@H]4O[C@H](C(=O)NCCOc5no[n+]([O-])c5S(=O)(=O)c5ccccc5)[C@@H](O)[C@H](O)[C@H]4O)cc3o2)cc1`, the Activity in the data set on PC-3 [1] is reported as 35.91%; with PC-3 [4], 13.2%; with PC-3 [5] it was 38.34%; in the data set on L02, 2.95%; with PC-3 [6], 40.49%; in the data set with PC-3 [7] it was 50.05%. Further, the Activity in the data set on PC-3 [8] is listed as 17.9%. In the data set on PC-3 [2], the viability at 1.25 µM is 36.3%. Also, the outcome in the data set on PC-3 [3] was Active. Moreover, the viability at 0.16 µM in the data set on PC-3 [9] was found to be 79.1%.
Turning to `O=C(NCCCOc1no[n+]([O-])c1S(=O)(=O)c1ccccc1)[C@H]1O[C@@H](Oc2cc3oc(-c4ccc(OCc5ccccc5)cc4)cc(=O)c3c(O)c2OCc2ccccc2)[C@H](O)[C@@H](O)[C@@H]1O`, the Activity in the data set on HepG2 [10] was 2.31%; in the data set with HepG2 [11], 5.62%; with HepG2 [12], 27.12%; in the data set with HepG2 [15] it was 47.14%; in the data set with HepG2 [16] it was 39.16%; in the data set with HepG2 [21] it was “Dose-dependent effect”. Besides, the Activity in the data set with HepG2 [22] is 13.5%; in the data set with HepG2 [23], 58.47%. In addition, the outcome in the data set with HepG2 [13], in the data set on HepG2 [17], with HepG2 [18], in the data set on HepG2 [19] and with HepG2 [20] was Active. The viability at 0.6 µM in the data set on HepG2 [14] worked out at 64.6%. Also, the viability at 0.3 µM in the data set on HepG2 [24] was found to be 79.6%.
